Results as given in ChEMBL document CHEMBL4411273, “Polycyclic maleimide-based derivatives as first dual modulators of neuronal calcium channels and GSK-3β for Alzheimer's disease treatment” (Eur J Med Chem, 2019).

Assays:
[1] = tested on: Voltage-gated calcium channel; test: Inhibition of K+-induced voltage gated calcium channel opening in human SH-SY5Y cells assessed as decrease in Ca2+ level at 10 uM after 10 mins by Fluo-4 dye-based fluorescence assay relative to control; assay type: cell-based
Method in brief: (§1)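 Confluent SH-SY5Y cells (36–72 h after seeding) loaded with Fluo-4, washed with Krebs-HEPES, then incubated 10 min with compound or DMSO. Depolarized by injecting KCl to 70 mM and fluorescence followed for 2 min. Fmax taken after 5% Triton X lysis, Fmin after MnCl2. Ca2+ rise expressed against K+-induced rise without compound; blind testing, at least three independent experiments in triplicate, mean ± SEM. IC50 obtained by sigmoidal regression.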

[2] = tested on: Ileum; test: Inhibition of calcium-induced contraction in K+-depolarized guinea pig ileum at 10^-5 M relative to control; assay type: tissue-based; settings: Cavia porcellus
Method in brief: (§2)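 Isolated guinea-pig aortic strips and ileum longitudinal smooth muscle, depolarized with 80 mM K+. Calcium-induced contraction measured with cumulative compound addition. Percent inhibition relative to control. IC50 from log concentration–response curves by Probit analysis, n = 6–7; not calculated when maximum effect was <50%.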

[3] = tested on: Ileum; test: Inhibition of calcium-induced contraction in K+-depolarized guinea pig ileum; assay type: tissue-based; settings: Cavia porcellus
[4] = tested on: Left cardiac atrium; test: Negative inotropic activity in guinea pig left atrium assessed as decrease in developed tension at 5 x 10^-5 M relative to control; assay type: ADME, tissue-based, Cavia porcellus; design: scale not given: the % may be the effect or the level left; settings: 50 µM
Method in brief: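 Isolated guinea-pig left atrium driven at 1 Hz. Cumulative compound concentrations from 0.1 to 100 µM. Percent decrease in developed tension versus control, n = 5–6. EC50 from log concentration–response curves by Probit analysis, n = 6–7; not calculated when maximum effect was <50%.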

[5] = tested on: Left cardiac atrium; test: Negative inotropic activity in guinea pig left atrium assessed as decrease in developed tension; assay type: ADME, tissue-based; settings: Cavia porcellus
[6] = tested on: Right cardiac atrium; test: Negative chronotropic activity in guinea pig spontaneously beating right atrium assessed as decrease in atrial rate at 5 x 10^-5 M; assay type: ADME, tissue-based, Cavia porcellus; design: scale not given: the % may be the effect or the level left; settings: 50 µM
Method in brief: (§3)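 Isolated spontaneously beating guinea-pig right atrium. Cumulative compound addition from 0.1 to 100 µM. Percent decrease in atrial rate, and in developed tension (n = 7–8), versus control. EC50 from log concentration–response curves by Probit analysis; not calculated when maximum effect was <50%.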

[7] = tested on: Aorta; test: Inhibition of calcium-induced contraction in K+-depolarized guinea pig aortic strips at 5 x 10^-5 M relative to control; assay type: tissue-based; settings: Cavia porcellus; method in brief: as §2
[8] = tested on: Right cardiac atrium; test: Negative inotropic activity in guinea pig spontaneously beating spontaneously beating right atrium assessed as decrease in developed tension; assay type: ADME, tissue-based; settings: Cavia porcellus; method in brief: as §3
[9] = tested on: Right cardiac atrium; test: Negative inotropic activity in guinea pig spontaneously beating right atrium assessed as decrease in developed tension at 5 x 10^-5 M; assay type: ADME, tissue-based, Cavia porcellus; design: scale not given: the % may be the effect or the level left; settings: 50 µM; method in brief: as §3
[10] = tested on: Ileum; test: Inhibition of calcium-induced contraction in K+-depolarized guinea pig ileum at […] relative to control; settings: Cavia porcellus, read-out: INH
[11] = tested on: Left cardiac atrium; test: Negative inotropic activity in guinea pig left atrium assessed as decrease in developed tension at 10^-5 M relative to control; design: scale not given: the % may be the effect or the level left; settings: 10 µM
[12] = tested on: Right cardiac atrium; test: Negative chronotropic activity in guinea pig spontaneously beating right atrium assessed as decrease in atrial rate at 10^-7 M; assay type: ADME, tissue-based, Cavia porcellus; design: scale not given: the % may be the effect or the level left; settings: 0.1 µM
[13] = tested on: Aorta; test: Inhibition of calcium-induced contraction in K+-depolarized guinea pig aortic strips at 10^-6 M relative to control; settings: Cavia porcellus, read-out: INH
[14] = biological target: Voltage-gated calcium channel; test: Inhibition of K+-induced voltage gated calcium channel opening in human SH-SY5Y cells assessed as decrease in Ca2+ level after 10 mins by Fluo-4 dye-based fluorescence assay; assay type: cell-based; method in brief: as §1
[15] = biological target: Glycogen synthase kinase-3 beta (Homo sapiens) (UniProt P49841); test: Inhibition of GSK3beta (unknown origin) assessed as residual activity at 50 uM pre-incubated for 30 mins followed by ULight-GS (Ser641/pSer657) peptide substrate addition and measured after 1 hr by TR-FRET assay relative to control
Chain of Glycogen synthase kinase-3 beta (Homo sapiens) (P49841 whole entry, looked up): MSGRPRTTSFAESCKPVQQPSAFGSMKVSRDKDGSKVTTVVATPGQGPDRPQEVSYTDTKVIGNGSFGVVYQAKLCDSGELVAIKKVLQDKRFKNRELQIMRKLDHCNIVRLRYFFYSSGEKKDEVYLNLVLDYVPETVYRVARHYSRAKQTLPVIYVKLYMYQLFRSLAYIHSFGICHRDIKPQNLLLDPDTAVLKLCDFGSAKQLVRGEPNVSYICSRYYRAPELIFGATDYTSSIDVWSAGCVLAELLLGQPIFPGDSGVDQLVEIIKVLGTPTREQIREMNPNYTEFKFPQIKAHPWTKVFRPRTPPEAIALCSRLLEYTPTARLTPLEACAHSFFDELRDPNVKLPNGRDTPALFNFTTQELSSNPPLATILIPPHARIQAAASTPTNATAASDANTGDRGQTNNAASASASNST
Method in brief: (§4)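 TR-FRET (LANCE Ultra) kinase assay at 22 °C in 50 mM HEPES pH 7.5, 1 mM EGTA, 10 mM MgCl2, 2 mM DTT, 0.01% Tween-20, 3% DMSO. GSK-3β (0.5 nM final) preincubated 30 min with compound; ATP 10 µM and ULight-GS peptide 50 nM (final) added for 1 h. Stopped with 24 mM EDTA plus 2 nM Eu-anti-phospho-GS antibody, 1 h. Read at ex 320 nm, em 615/665 nm. Residual activity relative to DMSO; three separate experiments, mean ± SD.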

[16] = tested on: Ileum; test: Inhibition of calcium-induced contraction in K+-depolarized guinea pig ileum at 5 x 10^-5 M relative to control; assay type: tissue-based; settings: Cavia porcellus; method in brief: as §2
[17] = tested on: Right cardiac atrium; test: Negative chronotropic activity in guinea pig spontaneously beating right atrium assessed as decrease in atrial rate at 10^-5 M; assay type: ADME, tissue-based, Cavia porcellus; design: scale not given: the % may be the effect or the level left; settings: 10 µM; method in brief: as §3
[18] = tested on: Right cardiac atrium; test: Negative chronotropic activity in guinea pig spontaneously beating right atrium assessed as decrease in atrial rate at 10^-6 M; assay type: ADME, tissue-based, Cavia porcellus; design: scale not given: the % may be the effect or the level left; settings: 1 µM; method in brief: as §3
[19] = tested on: Ileum; test: Inhibition of calcium-induced contraction in K+-depolarized guinea pig ileum at 10^-6 M relative to control; assay type: tissue-based; settings: Cavia porcellus; method in brief: as §2
[20] = Cytotoxicity against human SH-SY5Y cells assessed as cell viability at 30 uM after 48 hrs by MTT assay relative to control; assay type: cell-based; settings: read-out: Activity
Method in brief: (§5)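 SH-SY5Y cells seeded at 70 000 cells/well, exposed before confluence to compounds in MEM/F12 with 10% FBS for 24 h, then fresh medium with 1% FBS plus compounds for a further 24 h. MTT 1.2 mM for 2 h in dark; formazan dissolved in DMSO, absorbance at 540 nm. Viability expressed as percent of vehicle (DMSO)-treated cells; three independent experiments, mean ± SEM.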

[21] = tested on: Left cardiac atrium (Cavia porcellus); test: Negative inotropic activity in guinea pig left atrium driven at 1 Hz assessed as decrease in developed tension at 10^-5 M; design: scale not given: the % may be the effect or the level left; settings: 10 µM
[22] = Cytotoxicity against human SH-SY5Y cells assessed as cell viability at 10 uM after 48 hrs by MTT assay relative to control; assay type: cell-based; settings: read-out: Activity; method in brief: as §5
[23] = biological target: Glycogen synthase kinase-3 beta (Homo sapiens) (UniProt P49841); test: Inhibition of GSK3beta (unknown origin) assessed as residual activity at 3.12 uM pre-incubated for 30 mins followed by ULight-GS (Ser641/pSer657) peptide substrate addition and measured after 1 hr by TR-FRET assay relative to control; method in brief: as §4

Row | SMILES | inhibition (INH) [1] [%] | EC50 [3] [nM] | Activity [4] [%] | EC50 [5] [nM] | EC50 [8] [nM] | Activity [9] [%] | IC50 [14] [nM] | Activity [17] [%] | Activity [11] [%] | Activity [21] [%] | inhibition at 50 µM [7] [%] | inhibition at 50 µM [16] [%] | viability at 48 h, 30 µM [20] [%] | viability at 48 h, 10 µM [22] [%] | other results
1 | COC(=O)C1=C(C)NC(C)=C(C(=O)OC)C1c1ccccc1[N+](=O)[O-] [NIFEDIPINE] | – | 1.5 | – | – | – | – | – | – | – | – | – | – | – | – | inhibition at 0.005 µM [10]: 70%; Activity ([11]; Left cardiac atrium): 97%; Activity [12]: 85%; inhibition at 1 µM [13]: 82%
2 | COCCOC(=O)C1=C(C)NC(C)=C(C(=O)OC(C)C)C1c1cccc([N+](=O)[O-])c1 (stereo unspecified) [NIMODIPINE] | 25 | – | – | – | – | – | 14000 | – | – | – | – | – | – | – | –
3 | O=C1NC(=O)C2C1C1c3ccccc3C2(/C=N/Cc2ccccc2)c2ccccc21 (stereo unspecified) | 4 | 12100 | 75 | 850 | 2870 | 85 | – | – | – | – | – | 85 | – | – | Activity [15]: 51%; Activity [6]: 26%
4 | CCCCCCCNC(=O)C12c3ccccc3C(c3ccccc31)C1C(=O)NC(=O)C12 (stereo unspecified) | 56 | 3670 | – | 1910 | 510 | – | 9000 | 45 | 76 | 85 | 6 | 94 | 87 | 85 | Activity [23]: 55%; Activity [15]: 10%
5 | O=C1NC(=O)C2C3c4ccccc4C(c4cccc(Cl)c43)C12 (stereo unspecified) | 37 | 1180 | – | 870 | 1080 | – | 11000 | 37 | 93 | 94 | 9 | – | 93 | 92 | inhibition at 10 µM [2]: 90%
6 | O=C1NC(=O)C2C1C1(Cl)c3ccccc3C2(Cl)c2ccccc21 (stereo unspecified) | 38 | 490 | 97 | 220 | 470 | 97 | 15000 | – | – | – | 7 | – | 92 | 95 | inhibition at 1 µM [19]: 68%; Activity [15]: 48%

The next lines start with results.

Row | inhibition (INH) [1] [%] | EC50 [3] [nM] | Activity [4] [%] | EC50 [5] [nM] | EC50 [8] [nM] | Activity [9] [%] | IC50 [14] [nM] | Activity [17] [%] | Activity [11] [%] | Activity [21] [%] | SMILES | inhibition at 50 µM [7] [%] | inhibition at 50 µM [16] [%] | viability at 48 h, 30 µM [20] [%] | viability at 48 h, 10 µM [22] [%] | other results
7 | 8 | 2510 | 79 | 3650 | 2180 | 93 | – | – | – | – | CC(=O)Nc1ccc2c(c1)C1c3ccccc3C2C2C(=O)NC(=O)C12 (stereo unspecified) | 10 | – | – | – | inhibition at 10 µM [2]: 67%; Activity [6]: 37%
8 | 11 | 14700 | 82 | 1910 | 1870 | 92 | – | 42 | – | – | Nc1cccc2c1C1c3ccccc3C2C2C(=O)NC(=O)C12 (stereo unspecified) | 8 | 97 | – | – | –
9 | 0 | – | – | 320 | – | 34 | – | – | 65 | – | CC(=O)Nc1cccc2c1C1c3ccccc3C2C2C(=O)NC(=O)C12 (stereo unspecified) | 6 | 12 | – | – | Activity [6]: 8%
10 | 6 | 1270 | 74 | 1490 | 2200 | 79 | – | – | – | – | Nc1ccc2c(c1)C1c3ccccc3C2C2C(=O)NC(=O)C12 (stereo unspecified) | – | – | – | – | inhibition at 10 µM [2]: 90%; Activity [18]: 15%
11 | 39 | 3330 | – | 430 | 2480 | – | 15000 | 47 | 80 | 87 | O=C1NC(=O)C2C3c4ccccc4C(c4ccc(Cl)cc43)C12 (stereo unspecified) | 21 | – | 97 | 91 | inhibition at 1 µM [19]: 90%
12 | 20 | 770 | 11 | – | – | – | – | 33 | – | 4 | CC(=O)c1ccc2c(c1)C1c3ccccc3C2C2C(=O)NC(=O)C12 (stereo unspecified) | 18 | 85 | – | – | –
